The record followed here is ChEMBL document CHEMBL4406888, “Synthesis of analogs of the Gwt1 inhibitor manogepix (APX001A) and in vitro evaluation against Cryptococcus spp” (Bioorg Med Chem Lett, 2019).

Molecules are shown by their SMILES. In brackets after ≈: the same amount, converted by molar mass. Where only a bound is given, the exact number is not on record here.

Series [1] is described as follows: Half life in human liver microsomes at 1 uM preincubated for 5 mins followed by NADPH addition and measured for 45 mins by LC/MS analysis. It is filed as ADME, Microsome. Conditions: for t1/2: microsomes, 0.75 h, 1 µM.
In series [2] the test system is Cryptococcus gattii. Kind of series: Antifungal activity against Cryptococcus gattii incubated for 72 hrs by broth micro dilution method. It is filed as functional.
Series [3] has as its system Cryptococcus neoformans. The series is described as follows: Antifungal activity against Cryptococcus neoformans incubated for 72 hrs by broth micro dilution method. The format is functional.
For series [4], the system named is HepG2. The series is described as follows: Cytotoxicity against human HepG2 cells assessed as reduction in cell viability at 3 uM by CellTiter-Glo luminescent cell viability assay relative to control. The note with it: hepg2, 3 µM. It is filed as cell-based. A general note: In ATP-based viability assays light output follows the ATP content of the culture.
Series [5] addresses T1, GPI-anchored wall transfer protein 1 (Candida albicans (strain SC5314 / ATCC MYA-2876) (Yeast)) (UniProt Q873N2).
T1 sequence (whole entry): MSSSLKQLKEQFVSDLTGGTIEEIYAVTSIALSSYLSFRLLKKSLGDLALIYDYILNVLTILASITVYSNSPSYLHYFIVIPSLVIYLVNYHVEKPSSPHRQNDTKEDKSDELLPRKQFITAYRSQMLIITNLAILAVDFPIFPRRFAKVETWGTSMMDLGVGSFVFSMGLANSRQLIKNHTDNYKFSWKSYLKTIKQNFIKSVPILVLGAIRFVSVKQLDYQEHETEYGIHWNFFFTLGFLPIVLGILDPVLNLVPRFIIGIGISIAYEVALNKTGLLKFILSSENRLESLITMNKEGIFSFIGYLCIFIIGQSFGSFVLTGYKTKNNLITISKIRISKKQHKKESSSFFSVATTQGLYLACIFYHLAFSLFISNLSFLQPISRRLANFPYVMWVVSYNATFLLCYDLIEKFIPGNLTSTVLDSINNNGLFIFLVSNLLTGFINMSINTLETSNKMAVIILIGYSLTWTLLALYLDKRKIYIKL
Kind of series: Antifungal activity against Candida albicans GWT1 expressed in Saccharomyces cerevisiae assessed as overexpression ratio. The method in brief:
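MICs measured against S. cerevisiae strains expressing high and low levels of Gwt1. The value is the ratio of the two strains' MICs.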

Series [6] deals with T2, PIGW (glucosaminyl-phosphatidylinositol-acyltransferase) (Homo sapiens, UniProt Q7Z7B1).
T2 sequence (Q7Z7B1 whole entry): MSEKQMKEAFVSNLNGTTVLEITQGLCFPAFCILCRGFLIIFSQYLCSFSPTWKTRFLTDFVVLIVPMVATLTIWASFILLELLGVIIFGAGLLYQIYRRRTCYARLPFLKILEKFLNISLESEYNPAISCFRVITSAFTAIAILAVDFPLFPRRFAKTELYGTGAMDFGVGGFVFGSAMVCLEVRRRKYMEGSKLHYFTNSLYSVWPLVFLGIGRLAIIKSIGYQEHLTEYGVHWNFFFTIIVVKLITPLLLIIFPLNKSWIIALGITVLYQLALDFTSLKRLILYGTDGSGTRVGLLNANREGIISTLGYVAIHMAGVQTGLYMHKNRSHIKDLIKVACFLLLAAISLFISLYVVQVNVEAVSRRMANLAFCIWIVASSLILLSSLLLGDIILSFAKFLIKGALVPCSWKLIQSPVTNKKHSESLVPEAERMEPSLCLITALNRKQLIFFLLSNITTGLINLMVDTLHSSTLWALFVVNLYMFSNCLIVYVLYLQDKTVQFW
Kind of series: Inhibition of human PIGW expressed in Saccharomyces cerevisiae at 16 uM by spectrophotometric analysis relative to control. Conditions: Saccharomyces cerevisiae expressing human PIGW.

On to `O=C(c1ccc(F)cc1)C1CCN(CCn2c(=O)[nH]c3ccccc3c2=O)CC1` [KETANSERIN], for which the half-life at 1 µM in series [1] (liver microsomes) stood at 40.8 min.
With `Nc1ncccc1-c1cc(Cc2ccc(CNc3ccccc3)cc2)no1`, the figures for the MIC in series [2] and in series [3] were 0.063 µg/mL (≈ 0.177 µM) and 0.125 µg/mL (≈ 0.351 µM), respectively.
The matching figures for `Nc1ncccc1-c1cc(Cc2ccc(Cc3ccccc3)cc2)no1`: 0.008 µg/mL (≈ 0.0234 µM) and 0.031 µg/mL (≈ 0.0908 µM).
The matching figures for `Nc1ncccc1-c1cc(Cc2ccc(Cn3cccn3)cc2)no1`: 0.063 µg/mL (≈ 0.19 µM) and 0.25 µg/mL (≈ 0.754 µM).
For the compound `Nc1ncccc1-c1cc(Cc2ccc(OCc3cccc(Cl)c3)nc2)no1`, the “Cell viability (% of control)” value in series [4] is reported as 98%. In addition, the Ratio in series [5] turned out to be 4. In addition, the MIC in series [2] and in series [3] was 0.016 µg/mL (≈ 0.0407 µM) throughout. In series [6], this compound returned an inhibition at 16 µM of 80%.
For `Nc1ncccc1-c1cc(Cc2ccc(OCCc3cccc(F)c3)nc2)no1`, the MIC in series [2] and in series [3] was 0.063 µg/mL (≈ 0.161 µM) each time.
In the case of `Nc1ncccc1-c1cc(Cc2ccc(OCc3ccccc3F)nc2)no1`, the MIC in series [2] and in series [3] was 0.031 µg/mL (≈ 0.0824 µM) throughout.
Consider `Nc1ncccc1-c1cc(Cc2ccc(Cc3cccc(F)n3)cc2)no1`, for which the figures for the MIC in series [2] and in series [3] were 0.016 µg/mL (≈ 0.0444 µM) and 0.031 µg/mL (≈ 0.086 µM), respectively.
For `CC(Oc1ccc(Cc2cc(-c3cccnc3N)on2)cn1)c1ccccc1F` (configuration not stated) the same measures were 0.5 µg/mL (≈ 1.28 µM) and 0.25 µg/mL (≈ 0.64 µM).
On to `Nc1ncccc1-c1cc(Cc2ccc(Oc3cccc(F)n3)cc2)no1`, for which the “Cell viability (% of control)” value in series [4] stood at 93%. This compound also had a t1/2 in series [1] of 43 min. The Ratio in series [5] is 16. The results for the MIC in series [2] and in series [3] were 0.004 µg/mL (≈ 0.011 µM) and 0.008 µg/mL (≈ 0.0221 µM), respectively. For the same compound, in series [6], at 16 µM the inhibition was 0%.
Compound `Nc1ncccc1-c1cc(Cc2ccc(Cc3ccco3)cc2)no1` displayed a t1/2 in series [1] of 3.15 min. Also, the MIC in series [2] and in series [3] was 0.016 µg/mL (≈ 0.0483 µM) in each case.
For the compound `Nc1ncccc1-c1cc(Cc2ccc(OCC3CCC3)nc2)no1`, in series [1], the t1/2 came out at 4.65 min. Besides, the MIC in series [2] is 0.008 µg/mL (≈ 0.0238 µM); in series [3], 0.016 µg/mL (≈ 0.0476 µM).
On to `Nc1ncccc1-c1cc(Cc2ccc(Oc3ccccc3F)nc2)no1`, for which the MIC in series [2] amounted to 0.031 µg/mL (≈ 0.0855 µM); in series [3] it was 0.016 µg/mL (≈ 0.0442 µM).
Regarding `Nc1ncccc1-c1cc(Cc2ccc(OCc3ccncc3)cc2)no1`, in series [1], the t1/2 was found to be 17.3 min. Besides, the MIC in series [2] amounted to 0.008 µg/mL (≈ 0.0223 µM); in series [3], 0.016 µg/mL (≈ 0.0446 µM).
For `Nc1ncccc1-c1cc(Cc2ccc(Nc3ccccc3F)nc2)no1` the same measures were 37.1 min, 0.016 µg/mL (≈ 0.0443 µM) and 0.016 µg/mL (≈ 0.0443 µM).
For `Nc1ncccc1-c1cc(Cc2ccc(Cc3ccc(F)o3)cc2)no1` the same measures were 14.4 min, 0.016 µg/mL (≈ 0.0458 µM) and 0.016 µg/mL (≈ 0.0458 µM).
Take `Nc1ncccc1-c1cc(Cc2ccc(Oc3ccccn3)cc2)no1`: the “Cell viability (% of control)” value in series [4] came to 77%. The t1/2 in series [1] is listed as 61.5 min. In addition, the MIC in series [2] was 0.008 µg/mL (≈ 0.0232 µM); in series [3] it was 0.016 µg/mL (≈ 0.0465 µM).
As to `Nc1ncccc1-c1cc(Cc2ccc(COc3ccccn3)cc2)no1` [MANOGEPIX], the “Cell viability (% of control)” value in series [4] is 98%. Besides, in series [1], the t1/2 came out at 49.9 min. Besides, the Ratio in series [5] was 8. Further, the values for the MIC in series [2] and in series [3] were 0.125 µg/mL (≈ 0.349 µM) and 0.25 µg/mL (≈ 0.698 µM), respectively. The compound also returned an inhibition at 16 µM in series [6] of 0%.
Take `Nc1ncccc1-c1cc(Cc2ccc(OCC3CC3)nc2)no1`: the MIC in series [2] turned out to be 0.016 µg/mL (≈ 0.0496 µM); in series [3] it was 0.031 µg/mL (≈ 0.0962 µM).
With `Nc1ncccc1-c1cc(Cc2ccc(COc3ccccc3)cc2)no1`, the MIC came to 0.063 µg/mL (≈ 0.176 µM) in series [2] and 0.125 µg/mL (≈ 0.35 µM) in series [3].
For `Nc1ncccc1-c1cc(Cc2ccc(CNc3cccc(F)n3)cc2)no1` the same measures were 0.25 µg/mL (≈ 0.666 µM) and 0.25 µg/mL (≈ 0.666 µM).
For `Cc1occc1COc1ccc(Cc2cc(-c3cccnc3N)on2)cn1` the same measures were 2 µg/mL (≈ 5.52 µM) and 2 µg/mL (≈ 5.52 µM).
The matching figures for `Nc1ncccc1-c1cc(Cc2ccc(OCCc3ccccc3F)nc2)no1`: 0.031 µg/mL (≈ 0.0794 µM) and 0.031 µg/mL (≈ 0.0794 µM).
For `Nc1ncccc1-c1cc(Cc2ccnc(OCc3cccc(F)c3)c2)no1`, the MIC in series [2] and in series [3] was 0.031 µg/mL (≈ 0.0824 µM) throughout.
With `Nc1ncccc1-c1cc(Cc2ccc(CCc3ccccc3)cc2)no1`, the minimal inhibitory concentration (MIC) in series [2] and in series [3] was 0.5 µg/mL (≈ 1.41 µM) in each case.
As for `Nc1ncccc1-c1cc(Cc2ccc(CNCc3ccn[nH]3)cc2)no1`, the MIC in series [2] and in series [3] was greater than 4 µg/mL in each case.
For the compound `Nc1ncccc1-c1cc(Cc2ccc(OCc3ccccc3)cc2)no1`, the MIC in series [2] and in series [3] was 0.031 µg/mL (≈ 0.0867 µM) each time.
Compound `Nc1ncccc1-c1cc(Cc2ccc(OCc3ccncc3)nc2)no1` came in with a t1/2 in series [1] of 20.3 min. The MIC in series [2] and in series [3] was 0.008 µg/mL (≈ 0.0223 µM) each time.
For `Cc1nccc(NCc2ccc(Cc3cc(-c4cccnc4N)on3)cc2)n1`, the MIC in series [2] and in series [3] was greater than 4 µg/mL throughout.
For the compound `Nc1ncccc1-c1cc(Cc2ccnc(OCCc3cccc(F)c3)c2)no1`, the MIC in series [2] was determined as 1 µg/mL (≈ 2.56 µM); in series [3] it was 0.5 µg/mL (≈ 1.28 µM).
`Nc1ncccc1-c1cc(Cc2ccc(OCc3cccc(F)c3)nc2)no1`: in series [4], the “Cell viability (% of control)” value is recorded as 97%. Moreover, the t1/2 in series [1] is 62.3 min. For the same compound, the Ratio in series [5] was 8. In addition, the MIC in series [2] and in series [3] was 0.016 µg/mL (≈ 0.0425 µM) in each case. The same compound came in with an inhibition at 16 µM in series [6] of 5%.
With `Nc1ncccc1-c1cc(Cc2ccc(Oc3cccc(F)c3)nc2)no1`, in series [4], the “Cell viability (% of control)” value is 102%. The same compound displayed a t1/2 in series [1] of 93.9 min. Also, the Ratio in series [5] stood at 8. The MIC was 0.016 µg/mL (≈ 0.0442 µM) in series [2] and 0.008 µg/mL (≈ 0.0221 µM) in series [3]. Moreover, testing at 16 µM in series [6] gave an inhibition of 0%.
For `Nc1ncccc1-c1cc(Cc2ccc(OCc3ccoc3)nc2)no1`, the MIC came out at 0.031 µg/mL (≈ 0.089 µM) in series [2] and 0.016 µg/mL (≈ 0.0459 µM) in series [3].

The half-life is how long it takes for the measured level to halve. Higher therefore signals slow loss. By MIC is commonly meant the least concentration at which growth counts as inhibited. A high value points to a need for much substance. One may read the inhibition as the share of the control response that was lost under treatment. High values mean a response far below the control, low ones a response near the control.
